# Measured values as given in PMC3276733 (Journal of Medicinal Chemistry, 2012).
# Read-outs that look alike come from different tables or passages of the source.
# Columns and labels:
# [1] = test system: tadpoles; conditions: cited from earlier work
# [2] = target: rat α1β2γ2L GABAA receptors expressed in Xenopus laevis oocytes (Rattus norvegicus, UniProt P62813); type: cell-based; conditions: 2 μM GABA, compound up to 10 μM
# Procedure, shortened: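 Rat α1, β2, γ2L cRNA (equal parts, 20-40 ng total) injected into defolliculated stage V-VI oocytes, which were held at 18 °C in supplemented ND96 (pH 7.4) and recorded 2-5 days later. Two-electrode voltage clamp at −70 mV. Response was the current ratio with/without compound, against 2 μM GABA. Direct gating: 10 μM compound without GABA, as a ratio to the 2 μM GABA current. ≥4 oocytes; SEM.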
# [3] = target: α1(Q241L)β2γ2L GABAA receptors (Rattus norvegicus, UniProt P62813, Q268L); experiment: Potentiation of GABA currents in oocytes expressing the steroid-insensitive α1; type: cell-based; conditions: GABA 2 TM, −70 mV, 4 WT and 4 mutant oocytes
# [4] = test system: tadpoles; experiment: Tadpole loss of righting reflex; type: in vivo; conditions: loss of swimming reflex; None = all tadpoles had a swimming response at 10 μM
# [5] = read-out: tadpole LRR EC50, loss of righting reflex, literature values ref 14
compound,measurement,setting,value
"C[C@@]12CC[C@H](O)C[C@H]1CC[C@@H]1[C@@H]2CC[C@@]2(C)C(=O)CC[C@@H]12 (single isomer, unassigned) [compound ent-2, ent-androsterone]",EC50,[1]; [5],1420 ± 180 nM
"C[C@@]12CC[C@H](O)C[C@H]1CC[C@@H]1[C@@H]2[C@H](OCc2ccccc2)C[C@@]2(C)C(=O)CC[C@@H]12 (single isomer, unassigned) [compound ent-4, (3β,5β,8α,9β,10α,11α,13α,14β)-11-Benzyloxy-3-hydroxyandrostan-17-one]",effect on GABA-mediated currents,[2],weakly inhibit
"C[C@@]12CC[C@H](O)C[C@H]1C[C@@H](OCc1ccccc1)[C@@H]1[C@@H]2CC[C@@]2(C)C(=O)CC[C@@H]12 (single isomer, unassigned) [compound ent-6, (3β,5β,7α,8α,9β,10α,13α,14β)-7-Benzyloxy-3-hydroxyandrostan-17-one]",effect of the α1 Q241L mutation on potentiation of GABA currents,[3]; compound 1 TM,"abolishes, completely or nearly completely"
"C[C@@]12CC[C@H](O)C[C@H]1C[C@@H](OCc1ccccc1)[C@@H]1[C@@H]2CC[C@]2(C)[C@H]1CC[C@]21CO1 (single isomer, unassigned) [compound ent-7, (3β,5β,7α,8α,9β,10α,13α,14β,17α)-Spiro[7-Benzyoxyandrostane-17,2′-oxiran]-3-ol]",effect of the α1 Q241L mutation on potentiation of GABA currents,[3]; compound 0.5 TM,"abolishes, completely or nearly completely"
"C[C@@]12CC[C@H](O)C[C@H]1CC[C@@H]1[C@@H]2CC[C@]2(C)[C@H]1CC[C@]21CO1 (single isomer, unassigned) [ent-3]",EC50,[1]; [5],1080 ± 10 nM
"CC(=O)[C@H]1CC[C@H]2[C@@H]3CC[C@H]4C[C@H](O)CC[C@]4(C)[C@H]3CC[C@]12C [compound 1, allopregnanolone]",EC50,"[1]; read-out: Tadpole LSR EC50, loss of swimming reflex, literature values ref 27",5500 ± 500 nM
same,EC50,"[1]; read-out: tadpole LRR EC50, loss of righting reflex, literature values ref 27",420 ± 40 nM
same,effect of the α1 Q241L mutation on potentiation of GABA currents,[3]; compound 0.5 TM,eliminates the potentiation
"C[C@]12CC[C@@H](O)C[C@@H]1CC[C@@H]1[C@@H]2CC[C@]2(C)C(=O)CC[C@@H]12 [compound 2, androsterone]",EC50,[1]; [5],3380 ± 900 nM
C[C@]12CC[C@@H](O)C[C@@H]1CC[C@@H]1[C@@H]2CC[C@@]2(C)[C@H]1CC[C@@]21CO1 [compound 3],EC50,[1]; [5],1350 ± 10 nM
"C[C@]12CC[C@@H](O)C[C@@H]1CC[C@@H]1[C@@H]2[C@@H](OCc2ccccc2)C[C@]2(C)C(=O)CC[C@@H]12 [compound 4, (3α,5α,11β)-11-Benzyloxy-3-hydroxyandrostan-17-one]",effect of the α1 Q241L mutation on potentiation of GABA currents,[3]; compound 1 TM,"abolishes, completely or nearly completely"
"C[C@]12CC[C@@H](O)C[C@@H]1CC[C@@H]1[C@@H]2[C@@H](OCc2ccccc2)C[C@@]2(C)[C@H]1CC[C@@]21CO1 [compound 5, (3α,5α,11β,17β)-Spiro[11-benzyloxyandrostane-17,2′-oxiran]-3-ol]",effect of the α1 Q241L mutation on potentiation of GABA currents,[3]; compound 0.5 TM,"abolishes, completely or nearly completely"
"C[C@]12CC[C@@H](O)C[C@@H]1C[C@H](OCc1ccccc1)[C@@H]1[C@@H]2CC[C@]2(C)C(=O)CC[C@@H]12 [compound 6, (3α,5α,7β)-7-Benzyloxy-3-hydroxyandrostan-17-one]",Tadpole LSR EC50,[4],None^e
same,effect on GABA-mediated currents,[2],weakly inhibit
"C[C@]12CC[C@@H](O)C[C@@H]1C[C@H](OCc1ccccc1)[C@@H]1[C@@H]2CC[C@@]2(C)[C@H]1CC[C@@]21CO1 [compound 7, (3α,5α,7β,17β)-Spiro-[7-Benzyloxyandrostane-17,2′-oxiran]-3-ol]",effect on GABA-mediated currents,[2],weakly inhibit
